Results as given in ChEMBL document CHEMBL1137939, “Manipulation of kinetic profiles in 2-aryl propionic acid cyclooxygenase inhibitors” (Bioorg Med Chem Lett, 2004).

These compounds were tested against T1, Prostaglandin G/H synthase 1 (Ovis aries, UniProt P05979) (assay: Reversible competitive inhibition of prostaglandin G/H synthase 1).
T1 sequence (P05979 whole entry): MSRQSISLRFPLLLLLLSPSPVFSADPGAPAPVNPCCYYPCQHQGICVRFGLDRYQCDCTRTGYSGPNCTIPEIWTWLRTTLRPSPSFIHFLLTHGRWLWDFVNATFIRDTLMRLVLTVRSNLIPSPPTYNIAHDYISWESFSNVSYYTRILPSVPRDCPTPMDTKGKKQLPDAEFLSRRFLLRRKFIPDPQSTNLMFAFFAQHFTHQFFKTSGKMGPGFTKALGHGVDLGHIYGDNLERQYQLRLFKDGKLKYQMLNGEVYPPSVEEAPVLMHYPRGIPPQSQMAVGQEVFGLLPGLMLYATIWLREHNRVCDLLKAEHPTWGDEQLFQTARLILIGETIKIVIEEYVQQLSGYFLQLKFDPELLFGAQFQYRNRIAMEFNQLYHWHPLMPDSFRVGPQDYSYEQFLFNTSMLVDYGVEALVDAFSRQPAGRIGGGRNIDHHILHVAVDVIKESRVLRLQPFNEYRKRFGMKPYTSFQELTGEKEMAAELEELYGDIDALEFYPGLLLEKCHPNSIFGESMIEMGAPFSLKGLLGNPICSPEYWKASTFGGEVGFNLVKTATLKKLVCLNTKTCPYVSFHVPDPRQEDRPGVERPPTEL
Outline: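 Ovine seminal vesicle COX-1, purified to >95% (Coomassie SDS-PAGE) and hematin-reconstituted. Coupled cyclooxygenase-peroxidase assay at 22 °C in 0.1 M Tris–HCl pH 8.0, read as TMPD oxidation after arachidonic acid start. Initial rates were taken because the enzyme auto-inactivates. Hydrogen-peroxide-initiated controls checked for peroxidase inhibition.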

| IC50 | Compound |
| --- | --- |
| 210 µM | COC(=O)C(C)c1ccc(-c2ccccc2)c(F)c1 (stereo not given) |
| 28.5 µM | COC(=O)C(C)c1ccc(-c2ccccc2)cc1 (stereo not given) |
| 24 µM | CNC(=O)C(C)c1ccc(-c2ccccc2)c(F)c1 (stereo not given) |
| 8.3 µM | CC(C(N)=O)c1ccc(-c2ccccc2)c(F)c1 (stereo not given) |
| 4.8 µM | CC(C(=O)N(C)C)c1ccc(-c2ccccc2)cc1 (stereo not given) |
| 215 µM | CC(C(=O)N(C)C)c1ccc(-c2ccccc2)c(F)c1 (stereo not given) |
| 59 µM | CC(C)Cc1ccc(C(C)C(=O)O)cc1[N+](=O)[O-] (stereo not given) |
| 19.5 µM | CNC(=O)C(C)c1ccc(-c2ccccc2)cc1 (stereo not given) |
| 64.5 µM | CC(C(N)=O)c1ccc(-c2ccccc2)cc1 (stereo not given) |
| 0.11 µM | CC(C)Cc1ccc(C(C)C(=O)O)cc1Br (stereo not given) |
